# Measured values reported in ChEMBL document CHEMBL1144774, “Vasorelaxing alkaloids and flavonoids from Cassytha filiformis” (J Nat Prod, 2008).
# Tested on: Aorta
# Test: Vasorelaxation activity in Sprague-Dawley rat aortic assessed as inhibition of phenylephrin-induced contraction
# Assay type: functional, tissue-based
# Method in brief: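 Endothelium-intact aortic rings from adult male rats (280–320 g) held isometrically at 1.8 g passive tension for 60 min; endothelium confirmed by >98% relaxation to acetylcholine (3 µM). Tonic contraction to phenylephrine (0.3 µM) set as 100%. Compound added cumulatively, 0.01–100 µM, one curve per ring. IC50 taken from percent-relaxation curves; mean ± SE of n independent experiments.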
row,Compound,IC50 [µM]
1,COC1=C[C@@]23CCN(C)[C@@H](Cc4cc(OC)c(OC)cc42)C3=CC1=O,28.9
2,COc1cc(-c2oc3cc(O)cc(O)c3c(=O)c2O[C@@H]2O[C@H](CO)[C@@H](O)[C@H](O)[C@H]2O)ccc1O,23.6
3,COc1ccc2c(c1OC)-c1c3c(c(OC)c4c1[C@H](C2)NCC4)OCO3,16.5
4,COC1=C[C@@]23CCN(C)[C@@H](Cc4ccc(OC)c(O)c42)C3=CC1=O,32.8
5,COc1ccc2c(c1C(=O)O)-c1c3c(c(OC)c4c1[C@H](C2)NCC4)OCO3 [CASSYTHIC ACID],2.48
6,COc1cc2c(cc1O)C[C@@H]1NCCc3c(OC)c4c(c-2c31)OCO4 [CASSYTHINE],0.09
7,COc1cc2c(cc1OC)-c1c3c(cc4c1[C@H](C2)N(C)CC4)OCO3 [DICENTRINE],0.08
8,COc1cc2c(cc1O)C(=O)c1nccc3c(OC)c4c(c-2c13)OCO4 [ISOFILIFORMINE],32
9,COc1cc(-c2oc3cc(O)cc(O)c3c(=O)c2O[C@@H]2O[C@H](CO[C@@H]3O[C@@H](C)[C@H](O)[C@@H](O)[C@H]3O)[C@@H](O)[C@H](O)[C@H]2O)ccc1O [NARCISSIN],16.8
10,CN1CCc2cc3c(c4c2[C@@H]1Cc1cc2c(cc1-4)OCO2)OCO3 [NEOLITSINE],0.29
